In article PMC8799559 (Advances in Therapy, 2021):

Key:
[1] = Population pharmacokinetics; format: in vivo, human
Procedure, shortened: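 Plasma drug measured by validated LC-MS/MS; LLOQ 2.08 or 2.18 ng/mL. Intensive sampling on cycle 1 day 4 and cycle 2 day 1, pre-dose to 8 h post-dose, plus pre-dose samples on cycle 1 day 8 and cycle 2 day 10. Prior model built on 505 subjects from eight studies applied by nonlinear mixed-effects (FOCEI). Checked by diagnostic plots, VPCs and NPDE.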

1L DLBCL = format: in vivo, human; settings: all-comers and BCL-2-IHC-positive subpopulations, logistic regression
Procedure, shortened: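 Phase 2 1L DLBCL patients (n = 199) given 800 mg test compound on a 10/21-day schedule with R-CHOP. PET-CT complete response assessed at the end-of-treatment visit, 6–8 weeks from day 1 of the last cycle. Logistic regression (logit link) on nominal AUCss; α = 0.05 for the exposure coefficient. Covariates added by forward stepwise selection at α = 0.01.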

[2] = fixed at legacy model estimate ref 13, cited from earlier work
[3] = legacy model, 50 subjects receiving venetoclax + R ref 13; cited from earlier work
[4] = phase 3 MURANO study, R/R CLL ref 19; cited from earlier work
[5] = tested on: circulating lymphocyte counts; settings: cited from earlier work
tumor size = settings: cited from earlier work
[6] = food effect on relative bioavailability

## CC1(C)CCC(CN2CCN(c3ccc(C(=O)NS(=O)(=O)c4ccc(NCC5CCOCC5)c([N+](=O)[O-])c4)c(Oc4cnc5[nH]ccc5c4)c3)CC2)=C(c2ccc(Cl)cc2)C1 [venetoclax]
[1]; human, plasma, oral
  half-life: 25.2 h
[1]; multiplicative CAVALLI study effect relative to legacy model
  θV2/F,GO27878 (study effect on V2/F): 2.33
1L DLBCL
  Association between venetoclax AUCss nominal and PET-CR rates: No clear association
[2]; covariate effect on CL/F
  θCL/F, moderate CYP3A inhibitor: 0.84
  θCL/F, strong CYP3A inhibitor: 0.18
  θCL/F,OATP1B3 inhibitor: 0.85
[2]; covariate effect on V2/F
  θV2/F, CLL/SLL/NHL: 1.71
  θV2/F,SEX=female: 0.68
[2]; final PopPK model
  CL/F: 447 L/day
  Q/F: 97.2 L/day
  V2/F: 118 L
  V3/F: 119 L
[2]; first-order absorption rate constant
  ka: 3.72 day⁻¹
[2]; [6]
  θF1,FOOD=fasting: 0.34
  θF1,FOOD=fed: 1.23
  θF1,FOOD=high fat: 1.43
  θF1,FOOD=moderate fat: 1.31
[2]; inter-individual variability
  Variability (CV) of CL/F: CV = 39.1%
  Variability (CV) of F1: CV = 31.2%
  Variability (CV) of V2/F: CV = 45.3%
[2]; inter-individual variance
  ω^2CL/F: 0.15
  ω^2F1: 0.10
  ω^2V2/F: 0.21
[2]; residual variance, additive
  σ^2add: 3.07 × 10^–7
[2]; residual variance, proportional
  σ^2prop: 0.22
[3]
  Increase of venetoclax CL/F by concomitant R administration: 1.21 fold
[4]
  Increase in CL/F for venetoclax when co-administered with R: 7%
[5]
  EC50 for circulating lymphocyte counts: 0.00863 µg/mL
Tumor size
  EC50 for tumor size: 0.146 µg/mL
